Assays:
Leishmania amazonensis [1] = experiment: Antileishmanial activity against Leishmania amazonensis IFLA/BR/1967/PH8 amastigotes infected in murine macrophages after 72 hrs by fluorometric analysis; assay type: functional; details: IFLA/BR/1967/PH8, 72 h
Leishmania amazonensis [2] = experiment: Induction of apoptosis in Leishmania amazonensis IFLA/BR/1967/PH8 promastigotes assessed as late apoptotic population at 5 uM after 24 hrs by Annexin V-FITC/PI staining based flow cytometric analysis (reference value: 2.62%); assay type: functional
Outline: (§1)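 Exponential-phase WT promastigotes (1x10^7 cells/mL) cultured 24 h at 25 °C; stained annexin V-FITC plus PI, flow cytometry with 10,000 events gated on parasites; quadrant percentages; three independent experiments.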

[3] = Selectivity index, ratio of CC50 for mouse peritoneal macrophages to IC50 for Leishmania amazonensis WHOM/BR/75/Josefa amastigotes transfected with green fluorescent protein
Outline: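 SI = CC50 for mouse peritoneal macrophages / GFP amastigote IC50. […] IC50: macrophages infected with GFP-expressing Josefa-strain parasites, treated with 0.78–100.0 µM for 72 h; fluorescence read at 485 nm excitation/528 nm emission. Three experiments in duplicate.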

Leishmania amazonensis [4] = experiment: Antileishmanial activity against Leishmania amazonensis IFLA/BR/1967/PH8 promastigotes transfected with red fluorescent protein after 72 hrs by MTT assay; assay type: functional; details: IFLA/BR/1967/PH8, 72 h
Leishmania amazonensis [5] = experiment: Induction of apoptosis in Leishmania amazonensis IFLA/BR/1967/PH8 promastigotes assessed as necrotic population at 2.5 uM after 24 hrs by Annexin V-FITC/PI staining based flow cytometric analysis (reference value: 0.03%); assay type: functional
Leishmania amazonensis [6] = experiment: Induction of mitochondrial membrane potential loss in Leishmania amazonensis IFLA/BR/1967/PH8 promastigotes at 5 uM after 24 hrs by JC-1 staining-based spectrofluorometric analysis relative to control; assay type: functional
Outline: (§2)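 Exponential WT promastigotes (1x10^7 cells/mL) treated 24 h at 25 °C; washed, JC-1 loaded, read at 485/528 and 540/600 nm; Δψm as 600/528 ratio, untreated = 100%; FCCP 20.0 µM for 30 min as positive control; three experiments in triplicate.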

Leishmania amazonensis [7] = experiment: Induction of mitochondrial membrane potential loss in Leishmania amazonensis IFLA/BR/1967/PH8 promastigotes at 10 uM after 24 hrs by JC-1 staining-based spectrofluorometric analysis relative to control; assay type: functional; outline: as §2
Leishmania amazonensis [8] = experiment: Antileishmanial activity against Leishmania amazonensis IFLA/BR/1967/PH8 amastigotes infected in murine macrophages at 3.6 uM incubated for 72 hrs followed by compound washout measured after 72 hrs by microscopic method relative to control; assay type: functional; details: IFLA/BR/1967/PH8, 72 h
Outline: (§3)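 Macrophages infected with WT PH8 parasites treated 72 h at 33 °C, 5% CO2; washed twice in PBS, then held in drug-free Warren's medium + 10% serum at 25 °C for 72 h; viable promastigotes counted microscopically versus untreated; three independent experiments in duplicate.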

Leishmania amazonensis [9] = experiment: Induction of ROS accumulation in Leishmania amazonensis IFLA/BR/1967/PH8 promastigotes at 5 uM after 72 hrs by H2DCFDA staining-based fluorometric analysis relative to control; assay type: functional
Outline: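 WT exponential-phase promastigotes treated at 25 °C; adjusted to 2x10^7 cells in PBS, loaded with H2DCFDA 30 min dark at room temperature; fluorescence 485/528 nm versus untreated; three independent experiments.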

Leishmania amazonensis [10] = experiment: Antileishmanial activity against Leishmania amazonensis IFLA/BR/1967/PH8 amastigotes infected in murine macrophages at 1.8 uM incubated for 72 hrs followed by compound washout measured after 72 hrs by microscopic method relative to control; assay type: functional; details: IFLA/BR/1967/PH8, 72 h; outline: as §3
[11] = Selectivity index, ratio of CC50 for mouse peritoneal macrophages to IC50 for Leishmania amazonensis IFLA/BR/1967/PH8 amastigotes transfected with red fluorescent protein
Outline: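 SI = CC50 for mouse peritoneal macrophages / RFP amastigote IC50. […] IC50: macrophages infected with RFP-expressing PH8 parasites, treated with 0.78–100.0 µM for 72 h; fluorescence read at 540 nm excitation/600 nm emission. Three experiments in duplicate.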

Leishmania amazonensis [12] = experiment: Induction of apoptosis in Leishmania amazonensis IFLA/BR/1967/PH8 promastigotes assessed as early apoptotic population at 20 uM after 24 hrs by Annexin V-FITC/PI staining based flow cytometric analysis (reference value: 5.29%); assay type: functional; outline: as §1
Leishmania amazonensis [13] = experiment: Antileishmanial activity against Leishmania amazonensis IFLA/BR/1967/PH8 promastigotes after 72 hrs by MTT assay; assay type: functional
Leishmania amazonensis [14] = experiment: Induction of apoptosis in Leishmania amazonensis IFLA/BR/1967/PH8 promastigotes assessed as necrotic population at 5 uM after 24 hrs by Annexin V-FITC/PI staining based flow cytometric analysis (reference value: 0.03%); assay type: functional; outline: as §1
Leishmania amazonensis [15] = experiment: Induction of apoptosis in Leishmania amazonensis IFLA/BR/1967/PH8 promastigotes assessed as late apoptotic population at 10 uM after 24 hrs by Annexin V-FITC/PI staining based flow cytometric analysis (reference value: 2.62%); assay type: functional; outline: as §1

IC50 (Leishmania amazonensis [1]): 900 nM
SMILES: CC(=O)[O-].CCCCCCCCCCn1cc(CO)[n+](C)n1
Activity (Leishmania amazonensis [2]): 1.58% | Ratio CC50/IC50 [3]: 144.9 | IC50 (Leishmania amazonensis [4]): 15600 nM | Activity (Leishmania amazonensis [5]): 0.16% | Activity (Leishmania amazonensis [6]): 20% | Activity (Leishmania amazonensis [7]): 32.5% | inhibition at 3.6 µM (Leishmania amazonensis [8]): 83.1% | Activity (Leishmania amazonensis [9]): 40.7% | inhibition at 1.8 µM (Leishmania amazonensis [10]): 69% | Ratio CC50/IC50 [11]: 115.9 | Activity (Leishmania amazonensis [12]): 30.92% | IC50 (Leishmania amazonensis [13]): 2600 nM | Activity (Leishmania amazonensis [14]): 0.3% | Activity (Leishmania amazonensis [15]): 11.16%
